The source made the active and inactive calls. No cut-off for these calls is given here.

This note sets out measurements from ChEMBL document CHEMBL1148738, “Design, synthesis, and in vitro evaluation of carbamate derivatives of 2-benzoxazolyl- and 2-benzothiazolyl-(3-hydroxyphenyl)-methanones as novel fatty acid amide hydrolase inhibitors” (J Med Chem, 2007).

The target of test [1] is T1, Fatty-acid amide hydrolase 1 (Rattus norvegicus, UniProt P97612).
T1 sequence (P97612 whole entry): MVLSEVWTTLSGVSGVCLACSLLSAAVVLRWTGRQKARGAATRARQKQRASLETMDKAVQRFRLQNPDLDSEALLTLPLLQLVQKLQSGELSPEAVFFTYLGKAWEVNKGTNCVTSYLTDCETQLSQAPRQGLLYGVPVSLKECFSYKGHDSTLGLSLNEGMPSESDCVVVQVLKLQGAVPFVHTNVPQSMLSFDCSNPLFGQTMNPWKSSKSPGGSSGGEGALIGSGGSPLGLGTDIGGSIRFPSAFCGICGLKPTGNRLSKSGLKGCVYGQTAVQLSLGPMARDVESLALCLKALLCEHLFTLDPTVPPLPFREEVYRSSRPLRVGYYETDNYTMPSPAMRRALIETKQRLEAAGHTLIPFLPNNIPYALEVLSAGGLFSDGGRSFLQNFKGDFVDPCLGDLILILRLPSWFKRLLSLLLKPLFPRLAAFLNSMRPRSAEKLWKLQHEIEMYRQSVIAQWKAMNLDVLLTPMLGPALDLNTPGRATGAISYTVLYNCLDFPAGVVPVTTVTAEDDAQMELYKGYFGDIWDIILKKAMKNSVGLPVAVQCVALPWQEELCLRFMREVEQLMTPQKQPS
The experiment in a line: Inhibition of FAAH activity in Wistar rat brain. The essentials: (§1)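 Enzyme source: supernatant (10 000 g, 20 min, 4 °C) of whole-brain-minus-cerebellum homogenate from 8-week-old male Wistar rats in 0.1 M potassium phosphate pH 7.4. Compound (in DMSO, final max 5%) preincubated 10 min with 18 µg protein. Substrate: [ethanolamine 1-³H]arachidonoylethanolamide, with 0.5% fatty-acid-free BSA, 10 min at 37 °C. Stopped with ethyl acetate. Aqueous [³H]ethanolamine counted by liquid scintillation.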

Test [2] is described as follows: Inhibition of MAGL in Wistar rat cerebellar membrane. It counts as cell membranes, Cerebellum. The essentials:
(§2)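 Cerebellar membranes from 4-week-old male Wistar rats. Preincubation 30 min at 25 °C: 10 µg protein, 44 mM Tris-HCl pH 7.4, 0.9 mM EDTA, 0.5% BSA, 1.25% DMSO. Incubation 90 min at 25 °C: 5 µg protein, 54 mM Tris-HCl, 1.1 mM EDTA, 100 mM NaCl, 5 mM MgCl2, 0.5% BSA, 50 µM 2-AG. Samples at 0 and 90 min stopped with acidified acetonitrile (pH 3.0). 2-AG and arachidonic acid quantified by HPLC-UV at 211 nm from peak areas.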

The species entered for test [3] is Rattus norvegicus. The experiment in a line: Inhibition of MAGL in Wistar rat cerebellar membrane assessed as remaining enzyme activity at 1 mM; values are per cent of control. The following applies: Cerebellum.
For test [4], the species on record is Rattus norvegicus. The experiment in a line: Inhibition of MAGL in Wistar rat cerebellar membrane at 100 uM. It counts as cell membranes. The following applies: Cerebellum. The gist of the method: as §2
In test [5] the target is T2, Fatty-acid amide hydrolase 1 (Rattus norvegicus) (UniProt P97612).
T2 sequence (whole entry): T1 sequence (P97612 whole entry)
The experiment in a line: Inhibition of FAAH activity in Wistar rat brain assessed as remaining enzyme activity at 10 uM; values are per cent of control.

Test [6] is filed under the species Rattus norvegicus. The experiment in a line: Inhibition of MAGL in Wistar rat cerebellar membrane assessed as remaining enzyme activity at 100 uM; values are per cent of control. The note with it: Cerebellum.
Test [7] addresses T2, Fatty-acid amide hydrolase 1 (Rattus norvegicus). The experiment in a line: Inhibition of FAAH activity in Wistar rat brain at 10 uM. The gist of the method:
as §1

Take `Cc1cccc(CNC(=O)Oc2cccc(C(=O)c3nc4ccccc4s3)c2)c1`: the IC50 (usually the concentration needed to halve the response being measured) was 38 nM in test [1] and 23000 nM in test [2]. The residual activity (usually the share of the control activity or signal that is left under treatment) in test [3] worked out at 11%.
With `O=C(Nc1cccc(C(=O)c2nc3ccccc3o2)c1)NC1CCCC1`, the result in test [4] was inactive. Besides, the residual activity in test [5] was found to be 94%.
`O=C(NC1CCCCC1)Oc1cccc(C(=O)c2nc3ccccc3o2)c1` returned an IC50 in test [1] of 47 nM. Also, the residual activity in test [6] worked out at 83%.
As for `O=C(c1cccc(NC(=O)C2CCCC2)c1)c1nc2ccccc2o1`, the outcome in test [4] was inactive. The residual activity in test [5] was 95%.
As to `CCCNC(=O)Oc1cccc(C(=O)c2nc3ccccc3s2)c1`, the IC50 in test [1] is 143 nM. Moreover, the residual activity in test [6] turned out to be 70%.
Turning to `O=C(c1cccc(OCc2ccccc2)c1)c1nc2ccccc2s1`, in test [7], the result was inactive. In addition, in test [4], the inhibition entry is “inactive”.
As for `O=C(Nc1cccc(C(=O)c2nc3ccccc3o2)c1)OC1CCCC1`, the result in test [4] was inactive. Further, the residual activity in test [5] is 95%.
Turning to `O=C(NC1CCCCC1)Oc1cccc(C(=O)c2nc3ccccc3s2)c1`, the IC50 in test [1] worked out at 56 nM. Further, the residual activity in test [6] worked out at 79%.
In turn, `CCNC(=O)Oc1cccc(C(=O)c2nc3ccccc3s2)c1` had an IC50 in test [1] of 238 nM. Besides, in test [6], the residual activity was 80%.
On the same counts, the results for `CCCNC(=O)Oc1cccc(C(=O)c2nc3ccccc3o2)c1` are 109 nM and 57%.
On to `O=C(c1cccc(OCc2ccccc2)c1)c1nc2ccccc2o1`, for which the outcome in test [7] and in test [4] was inactive.
Regarding `CCNC(=O)Oc1cccc(C(=O)c2nc3ccccc3o2)c1`, the IC50 in test [1] is 379 nM. Moreover, in test [6], the residual activity was determined as 75%.
As to `O=C(NC1CCCC1)Oc1ccc(C(=O)c2nc3ccccc3o2)cc1`, the values for the IC50 in test [1] and in test [2] were 288 nM and 14000 nM, respectively.
In test [1], `O=C(NCc1ccccc1)Oc1cccc(C(=O)c2nc3ccccc3o2)c1` returned an IC50 of 152 nM. In test [6], the residual activity worked out at 57%.
In test [1], `CCCCNC(=O)Oc1cccc(C(=O)c2nc3ccccc3s2)c1` had an IC50 of 103 nM. Also, in test [6], the residual activity is 76%.
On the same counts, the results for `O=C(NC1CCCC1)Oc1cccc(C(=O)c2nc3ccccc3s2)c1` are 47 nM and 71%.
In the case of `Cc1cccc(CNC(=O)Oc2cccc(C(=O)c3nc4ccccc4o3)c2)c1`, the IC50 is 32 nM in test [1] and 16000 nM in test [2]. The residual activity in test [3] was 11%.
In test [1], `CCCCNC(=O)Oc1cccc(C(=O)c2nc3ccccc3o2)c1` gave an IC50 of 54 nM. Further, in test [6], the residual activity worked out at 59%.
On the same counts, the results for `O=C(NC1CCCC1)Oc1cccc(C(=O)c2nc3ccccc3o2)c1` are 28 nM and 54%.
With `Cc1ccccc1CNC(=O)Oc1ccc(C(=O)c2nc3ccccc3o2)cc1`, the IC50 in test [1] was found to be 137 nM; in test [2], 25000 nM. Moreover, the residual activity in test [3] worked out at 11%.
On to `O=C(c1cccc(OC(=O)C2CCCC2)c1)c1nc2ccccc2o1`, for which, in test [4], the outcome was inactive. In test [5], the residual activity amounted to 88%.
`O=C(NCc1ccccc1)Oc1cccc(C(=O)c2nc3ccccc3s2)c1` yielded an IC50 in test [1] of 121 nM. The residual activity in test [6] was 75%.
